Series [1] deals with T1, Zinc finger protein GLI1 (Homo sapiens) (UniProt P08151).
T1 sequence (whole entry): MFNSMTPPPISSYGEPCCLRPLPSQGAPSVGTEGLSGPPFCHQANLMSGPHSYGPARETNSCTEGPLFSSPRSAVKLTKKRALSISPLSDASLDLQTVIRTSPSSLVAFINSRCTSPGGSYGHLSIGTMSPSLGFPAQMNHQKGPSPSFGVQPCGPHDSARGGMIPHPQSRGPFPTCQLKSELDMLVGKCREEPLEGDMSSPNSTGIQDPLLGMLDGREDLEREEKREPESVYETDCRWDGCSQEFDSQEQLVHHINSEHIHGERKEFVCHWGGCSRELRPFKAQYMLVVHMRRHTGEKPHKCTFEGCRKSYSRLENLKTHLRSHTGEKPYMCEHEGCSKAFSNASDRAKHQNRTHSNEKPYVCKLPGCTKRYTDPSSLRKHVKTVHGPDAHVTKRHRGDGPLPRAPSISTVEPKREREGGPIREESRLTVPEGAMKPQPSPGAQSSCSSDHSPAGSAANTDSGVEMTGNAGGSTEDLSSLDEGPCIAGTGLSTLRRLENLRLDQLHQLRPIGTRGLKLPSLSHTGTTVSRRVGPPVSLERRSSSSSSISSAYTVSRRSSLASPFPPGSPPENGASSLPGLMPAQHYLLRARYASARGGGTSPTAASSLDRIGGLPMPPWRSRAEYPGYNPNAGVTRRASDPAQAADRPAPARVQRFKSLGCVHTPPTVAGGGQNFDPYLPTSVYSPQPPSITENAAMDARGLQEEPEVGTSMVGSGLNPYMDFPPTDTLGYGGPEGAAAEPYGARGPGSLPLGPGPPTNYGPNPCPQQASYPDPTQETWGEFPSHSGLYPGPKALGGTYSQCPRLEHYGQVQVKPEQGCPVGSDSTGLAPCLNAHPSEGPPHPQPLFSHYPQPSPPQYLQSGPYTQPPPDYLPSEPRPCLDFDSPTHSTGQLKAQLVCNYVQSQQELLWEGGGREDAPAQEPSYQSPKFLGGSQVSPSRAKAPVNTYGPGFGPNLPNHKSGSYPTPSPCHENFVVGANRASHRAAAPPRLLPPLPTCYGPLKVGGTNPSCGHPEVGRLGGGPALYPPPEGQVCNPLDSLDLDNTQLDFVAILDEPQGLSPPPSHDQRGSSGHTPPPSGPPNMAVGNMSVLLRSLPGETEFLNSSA
In words: Inhibition of GLI1 transcriptional activity in human A375 cells assessed as downregulation of GLI2 mRNA expression at 5 uM incubated for 48 hrs by qPCR analysis. The following applies: A-375. The format is cell-based. The procedure, abridged:
(§1)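 A375 cells treated with compound (5 μM) or DMSO for 48 h. mRNA measured by qPCR as gene/(mean of HPRT and EIF2α) ratio, DMSO control set to 1. Mean ± SD.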
For orientation: Quantitative PCR measures a nucleic acid by following its amplification.

Series [2] deals with A-375. Put plainly: Antiproliferative activity against human A375 cells transfected with lentivrus-encoding shRNA against GLI2 assessed as reduction in cell viability incubated for 72 hrs by trypan blue or crystal violet staining based assay. The format is functional. The procedure, abridged: (§2)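 A375 melanoma cells transduced with control lentivirus (LV-c), LV-shGLI1 or LV-shGLI2, with knockdown checked by Western blot (HSP90 loading control). Cells treated with DMSO or compound at the indicated doses for 72 h, then viability read. Values are mean ± SD of at least three independent experiments.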

In series [3] the test system is A-375. Put plainly: Antiproliferative activity against human A375 cells assessed as reduction in cell viability incubated for 72 hrs by trypan blue or crystal violet staining based assay. The format is functional. The settings on record: Homo sapiens, A-375, 72 h; read-out: IC50.
Series [4] addresses T1, Zinc finger protein GLI1 (Homo sapiens). Put plainly: Inhibition of GLI1 transcriptional activity in human A375 cells assessed as downregulation of PTCH1 mRNA expression at 5 uM incubated for 48 hrs by qPCR analysis. Type of series: cell-based. The following applies: A-375. In a few lines: as §1
Series [5] has the same target. In words: Inhibition of GLI1 transcriptional activity in human A375 cells assessed as downregulation of Cyclin D1 mRNA expression at 5 uM incubated for 48 hrs by qPCR analysis. The format is cell-based. The settings on record: A-375. In a few lines: as §1
For series [6], the system named is A-375. In words: Antiproliferative activity against human A375 cells transfected with lentivrus-encoding shRNA against GLI1 assessed as reduction in cell viability incubated for 72 hrs by trypan blue or crystal violet staining based assay. Type of series: functional. The procedure, abridged:
as §2

For series [7], the target named is T1, Zinc finger protein GLI1 (Homo sapiens). Put plainly: Inhibition of GLI1 transcriptional activity in human A375 cells assessed as downregulation of HIP1 mRNA expression at 5 uM incubated for 48 hrs by qPCR analysis. The settings on record: A-375. Type of series: cell-based. In a few lines:
as §1

Series [8] has as its system Daoy. In words: Antiproliferative activity against human DaOY cells assessed as reduction in cell viability incubated for 72 hrs by trypan blue or crystal violet staining based assay. The following applies: Homo sapiens, Daoy, 72 h; read-out: IC50. The format is functional.
For series [9], the system named is MCF-10A. In words: Cytotoxicity against human MCF10A cells assessed as reduction in cell viability incubated for 72 hrs by trypan blue or crystal violet staining based assay.
Series [10] concerns the target T2, Zinc finger protein GLI1 (Mus musculus) (UniProt P47806).
T2 sequence (whole entry): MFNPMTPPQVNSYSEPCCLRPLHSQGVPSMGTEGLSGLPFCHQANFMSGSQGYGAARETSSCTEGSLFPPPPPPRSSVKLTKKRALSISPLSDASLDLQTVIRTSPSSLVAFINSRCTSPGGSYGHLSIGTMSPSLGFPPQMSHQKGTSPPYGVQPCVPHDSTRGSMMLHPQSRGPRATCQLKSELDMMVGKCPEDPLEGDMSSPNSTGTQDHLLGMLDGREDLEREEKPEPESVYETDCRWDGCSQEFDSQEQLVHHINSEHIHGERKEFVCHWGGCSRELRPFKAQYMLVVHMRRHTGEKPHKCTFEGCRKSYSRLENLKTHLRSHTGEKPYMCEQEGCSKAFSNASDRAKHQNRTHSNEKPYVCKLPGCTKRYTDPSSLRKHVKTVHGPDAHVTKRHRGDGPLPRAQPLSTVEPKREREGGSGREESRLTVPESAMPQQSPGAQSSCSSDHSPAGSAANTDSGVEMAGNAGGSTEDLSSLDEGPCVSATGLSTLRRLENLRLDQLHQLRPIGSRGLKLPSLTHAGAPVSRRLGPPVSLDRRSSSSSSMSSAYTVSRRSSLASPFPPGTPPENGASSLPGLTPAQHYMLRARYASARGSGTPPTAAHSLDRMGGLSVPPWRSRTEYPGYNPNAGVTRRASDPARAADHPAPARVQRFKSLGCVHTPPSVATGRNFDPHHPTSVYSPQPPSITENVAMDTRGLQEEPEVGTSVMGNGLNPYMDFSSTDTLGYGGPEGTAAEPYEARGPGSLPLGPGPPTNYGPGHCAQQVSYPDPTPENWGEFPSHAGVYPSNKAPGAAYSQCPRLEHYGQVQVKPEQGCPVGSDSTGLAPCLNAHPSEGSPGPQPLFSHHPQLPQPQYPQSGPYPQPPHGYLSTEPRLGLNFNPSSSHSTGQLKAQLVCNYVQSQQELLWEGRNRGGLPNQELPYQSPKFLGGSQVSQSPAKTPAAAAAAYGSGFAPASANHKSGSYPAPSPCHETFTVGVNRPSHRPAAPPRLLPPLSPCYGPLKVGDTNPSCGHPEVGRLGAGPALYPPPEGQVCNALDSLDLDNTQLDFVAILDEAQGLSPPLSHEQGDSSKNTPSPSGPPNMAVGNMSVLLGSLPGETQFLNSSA
In words: Inhibition of GLI1 transcriptional activity in HH-responsive mouse NIH3T3 cells assessed as reduction in GLI1 protein expression at 5 uM incubated for 48 hrs in presence of SAG by Western blot analysis. Type of series: cell-based. The procedure, abridged:
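Murine NIH3T3 cells given 100 nM SAG plus compound (5 μM) or DMSO for 48 h. Endogenous GLI1 protein measured by Western blot with HSP90 as loading control, band quantified against SAG-treated cells.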
(In general: In western blotting, separated proteins are transferred to a membrane and probed.)

Series [11] has as its target T1, Zinc finger protein GLI1 (Homo sapiens). In words: Inhibition of GLI1 transcriptional activity in human A375 cells assessed as downregulation of GLI1 mRNA expression at 5 uM incubated for 48 hrs by qPCR analysis. The settings on record: A-375. The format is cell-based. In a few lines: as §1
Series [12] has as its target T2, Zinc finger protein GLI1 (Mus musculus). Put plainly: Inhibition of GLI1 transcriptional activity in HH-responsive mouse NIH3T3 cells assessed as reduction in SAG-induced luciferase activity at 5 uM incubated for 48 hrs by luciferase reporter gene assay relative to control. Type of series: cell-based. In a few lines: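 HH-responsive NIH3T3 cells carrying a GLI-dependent firefly luciferase reporter with renilla control, treated 48 h with 100 nM SAG plus compound (5 μM). Firefly/renilla ratio normalised to SAG-only cells set at 100%, reported as percent inhibition.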
On the technique in general: A reporter such as luciferase makes a cellular process visible.

The term inhibition denotes the share of the control response that was lost under treatment. As a reminder, the IC50 is the concentration that gives 50% inhibition.

The source made the active and inactive calls. No cut-off for these calls is given here.

Turning to `O=C(NC1CCCc2ccccc21)c1cnn2c(C(F)(F)F)cc(-c3cccs3)nc12` (stereo not given), the inhibition result in series [1], in series [4], in series [5], in series [7], in series [10] and in series [11] was “Active” in each case. The result in [2] and in series [6] was inactive. The concentration for half-maximal inhibition (IC50) is 1.2 µM in series [3] and 4.4 µM in series [8]. The Activity entry in series [9] is reported as “Non-Toxic”. For the same molecule, the inhibition in series [12] was 49%.
Regarding `COc1cc(OC)c2c(=O)c(-c3ccc(OCC=C(C)C)c(OCC=C(C)C)c3)coc2c1`, the inhibition result in series [1], in series [4], in series [5], in series [7], in [10] and in series [11] was “Active” each time. Further, the result in [2] and in series [6] was inactive. The IC50 came out at 0.4 µM in series [3] and 0.13 µM in series [8]. Moreover, the inhibition in series [12] was found to be 46%.
With `CCOC(=O)c1c(-c2ccccc2)csc1NC(NC(=O)CC)C(Cl)(Cl)Cl` (stereo not given), the inhibition result in series [1], in [4], in series [5], in series [7], in [10] and in series [11] was “Active” in each case. Further, the result in series [2] and in series [6] was inactive. The 50% inhibitory concentration (IC50) was 4.1 µM in series [3] and 6 µM in [8]. For the same molecule, in series [9], the Activity result is recorded as “Non-Toxic”. In addition, the inhibition in series [12] amounted to 42%.

(Values after ChEMBL document CHEMBL4613300, “Pharmacophore-Based Virtual Screening for Identification of Negative Modulators of GLI1 as Potential Anticancer Agents” (ACS Med Chem Lett, 2020).)
